Our source for the IC50 values is ChEMBL document CHEMBL1938395, “New benzimidazole derivatives as antiplasmodial agents and plasmepsin inhibitors: synthesis and analysis of structure-activity relationships” (Bioorg Med Chem Lett, 2012).

One may read the IC50 as the concentration needed to halve the response being measured.

Experiment [1] relates to Plasmodium falciparum. Nature of the experiment: Antiplasmodial activity against late ring stage Plasmodium falciparum HB3 assessed as [3H]hypoxanthine incorporation after 24 hrs by scintillation counting. Type of experiment: functional, organism-based. The gist of the method:
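Late ring stage cultures at 0.5% parasitemia were exposed to a range of compound concentrations in hypoxanthine-free rich medium for 42 h. 0.5 µCi [3H]hypoxanthine was then added and incubation continued for 24 h. Cells were harvested on glass fiber paper and counted by scintillation. Percent inhibition of uptake versus concentration was fitted with a modified dose–response logistic equation for IC50.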

For experiment [2], the target named is Cathepsin D (Homo sapiens, UniProt P07339). Nature of the experiment: Inhibition of human cathepsin D using DABCYL-Glu-Arg-Nle-Phe-Leu-Ser-Phe-Pro-EDANS as substrate by FRET analysis. Summed up: (§1)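 Enzyme (plasmepsin II or cathepsin D) at 1.2 nM with 1.0 µM FRET substrate in 0.1 M sodium acetate pH 5.0, 10% glycerol, 0.01% Tween 20. Compounds were dissolved in DMSO and added before substrate, at 5.0% final DMSO. Fluorescence was read at excitation 336 nm and emission 490 nm. Triplicates.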
Chain of Cathepsin D (P07339 65-162 limits assumed): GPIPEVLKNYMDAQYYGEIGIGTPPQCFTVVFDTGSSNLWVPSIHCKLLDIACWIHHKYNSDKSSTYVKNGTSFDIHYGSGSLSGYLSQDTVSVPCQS
Chain of Cathepsin D (P07339 169-412 limits assumed): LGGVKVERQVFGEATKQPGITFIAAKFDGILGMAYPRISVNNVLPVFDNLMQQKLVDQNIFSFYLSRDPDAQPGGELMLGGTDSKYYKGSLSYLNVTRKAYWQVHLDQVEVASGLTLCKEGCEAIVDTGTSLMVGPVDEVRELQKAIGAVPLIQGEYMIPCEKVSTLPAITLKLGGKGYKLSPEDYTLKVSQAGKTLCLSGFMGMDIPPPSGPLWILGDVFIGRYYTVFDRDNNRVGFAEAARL

Experiment [3] concerns the target Plasmepsin II (Plasmodium falciparum, UniProt P46925). Briefly: Inhibition of Plasmodium falciparum plasmepsin-2 using DABCYL-Glu-Arg-Nle-Phe-Leu-Ser-Phe-Pro-EDANS as substrate by FRET analysis. The gist of the method: as §1
Experiment [4] relates to Plasmodium falciparum. Briefly: Antiplasmodial activity against late ring stage Plasmodium falciparum HB3 after 1 hr by acridine orange staining-based flow cytometric analysis. The format is functional, organism-based. Particulars: HB3, 1 h.

Chain of Plasmepsin II (P46925 whole entry): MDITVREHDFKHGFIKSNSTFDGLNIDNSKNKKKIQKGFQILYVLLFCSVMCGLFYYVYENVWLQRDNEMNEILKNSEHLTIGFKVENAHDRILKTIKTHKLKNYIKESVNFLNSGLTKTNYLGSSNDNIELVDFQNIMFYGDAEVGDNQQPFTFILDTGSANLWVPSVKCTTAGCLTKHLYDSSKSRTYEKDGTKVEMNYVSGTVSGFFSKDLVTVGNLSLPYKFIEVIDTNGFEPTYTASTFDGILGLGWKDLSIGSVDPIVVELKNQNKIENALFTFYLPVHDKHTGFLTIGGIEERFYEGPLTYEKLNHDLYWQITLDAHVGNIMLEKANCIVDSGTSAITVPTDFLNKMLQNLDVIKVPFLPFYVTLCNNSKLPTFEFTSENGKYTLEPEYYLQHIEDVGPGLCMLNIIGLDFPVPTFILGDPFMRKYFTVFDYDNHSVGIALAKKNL

Turning to `O=C(Cn1c(-c2ccccn2)nc2ccccc21)c1cccc([N+](=O)[O-])c1`, the IC50 in experiment [1] is at least 3 µM; in experiment [2], 21.2 µM; in experiment [3] it was 20.4 µM.
On the same counts, the results for `O=C(Cn1c(-c2ccccn2)nc2ccccc21)c1ccc(O)c(O)c1` are at least 3 µM, 28.5 µM and 19.6 µM.
For `O=C(Cn1c(-c2ccccn2)nc2ccccc21)c1ccc(Cl)cc1`, in that order: 0.7 µM, 31.9 µM and 21.2 µM.
For the compound `O=C(Cn1c(-c2ccccn2)nc2ccccc21)c1ccccc1[N+](=O)[O-]`, the half-inhibitory concentration (IC50) was at least 3 µM in experiment [1], 39.2 µM in experiment [2] and 30.6 µM in experiment [3].
As for `O=C(Cn1c(-c2ccccn2)nc2ccccc21)c1ccc([N+](=O)[O-])cc1`, the results for the IC50 in experiment [1], in experiment [2] and in experiment [3] were 2.1 µM, 17.8 µM and 30.5 µM, respectively.
For `O=C(Cn1c(-c2ccccn2)nc2ccccc21)c1ccc(F)cc1`, in that order: 3 µM, 31.9 µM and 10 µM.
Consider `O=C(Cn1c(-c2ccccn2)nc2ccccc21)c1ccc(F)cc1F`, for which the IC50 in experiment [1] is at least 3 µM; in experiment [2] it was 44.5 µM; in experiment [3] it was 48 µM.
On the same counts, the results for `O=C(Cn1c(-c2ccccn2)nc2ccccc21)c1ccccc1` are at least 3 µM, 39.2 µM and 10 µM.
`O=C(Cn1c(-c2ccccn2)nc2ccccc21)c1ccc(-c2ccccc2)cc1`: the half-maximal inhibitory concentration (IC50) in experiment [4] is 0.166 µM; in experiment [1], 0.16 µM; in experiment [2] it was 2 µM; in experiment [3], 14.7 µM.
Take `COc1ccc(C(=O)Cn2c(-c3ccccn3)nc3ccccc32)cc1`: the figures for the half-inhibitory concentration (IC50) in experiment [1], in experiment [2] and in experiment [3] were at most 3 µM, 14.2 µM and 37.7 µM, respectively.
On the same counts, the results for `COc1ccc(OC)c(C(=O)Cn2c(-c3ccccn3)nc3ccccc32)c1` are at most 3 µM, 21.2 µM and 34 µM.
